Columns and labels:
[1] = molecular target: T1, Kappa-type opioid receptor (Homo sapiens, UniProt P41145); experiment: Displacement of [3H]U50488 from human kappa opioid receptor expressed in CHO cells; assay type: cell-based
How it was run: (§1)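 Binding was run on CHO membranes at 0.5 mg protein per sample, incubated at 25 °C in 50 mM Tris–HCl pH 7.5 with the receptor-specific radioligand and 12 compound concentrations. Naloxone defined nonspecific binding. Values are means ± SEM from three experiments, each run in triplicate.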

[2] = molecular target: T2, Mu-type opioid receptor (Homo sapiens, UniProt P35372); experiment: Displacement of [3H]DAMGO from human mu opioid receptor expressed in CHO cells; assay type: cell-based; how it was run: as §1
[3] = molecular target: T3, Delta-type opioid receptor (Homo sapiens, UniProt P41143); experiment: Displacement of [3H]naltrindole from human delta opioid receptor expressed in CHO cells; assay type: cell-based; how it was run: as §1
[4] = molecular target: Delta-type opioid receptor (Rattus norvegicus, UniProt P33533); experiment: Displacement of [3H]p-Cl-DPDPE from rat delta opioid receptor expressed in rat C6 cells
[5] = molecular target: T2, Mu-type opioid receptor; experiment: Agonist activity at human mu opioid receptor expressed in CHO cells assessed as stimulation of [35S]GTPgammaS binding by scintillation counting; assay type: functional, cell-based
How it was run: (§2)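 CHO cell membranes expressing the opioid receptor were incubated with varying concentrations of compound in the presence of 0.8 nM [35S]GTPγS. EC50 and Emax were derived from the concentration–response data. Values are means from three experiments, each run in triplicate.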

[6] = molecular target: T1, Kappa-type opioid receptor; experiment: Agonist activity at human kappa opioid receptor expressed in CHO cells assessed as stimulation of [35S]GTPgammaS binding by scintillation counting; assay type: functional, cell-based; how it was run: as §2
[7] = molecular target: T3, Delta-type opioid receptor; experiment: Agonist activity at human delta opioid receptor expressed in CHO cells assessed as stimulation of [35S]GTPgammaS binding by scintillation counting; assay type: functional, cell-based; how it was run: as §2

T2 sequence (P35372 whole entry): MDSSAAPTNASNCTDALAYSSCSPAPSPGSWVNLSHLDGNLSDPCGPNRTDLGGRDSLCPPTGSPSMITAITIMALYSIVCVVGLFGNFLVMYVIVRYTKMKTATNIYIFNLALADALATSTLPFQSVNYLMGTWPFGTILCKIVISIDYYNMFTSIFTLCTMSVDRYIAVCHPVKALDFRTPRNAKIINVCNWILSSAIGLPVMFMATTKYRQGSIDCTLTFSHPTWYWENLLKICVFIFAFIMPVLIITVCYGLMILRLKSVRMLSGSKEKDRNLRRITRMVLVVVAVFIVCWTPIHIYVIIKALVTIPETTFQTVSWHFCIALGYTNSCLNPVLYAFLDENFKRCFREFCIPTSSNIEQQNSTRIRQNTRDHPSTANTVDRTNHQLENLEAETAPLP
T3 sequence (P41143 whole entry): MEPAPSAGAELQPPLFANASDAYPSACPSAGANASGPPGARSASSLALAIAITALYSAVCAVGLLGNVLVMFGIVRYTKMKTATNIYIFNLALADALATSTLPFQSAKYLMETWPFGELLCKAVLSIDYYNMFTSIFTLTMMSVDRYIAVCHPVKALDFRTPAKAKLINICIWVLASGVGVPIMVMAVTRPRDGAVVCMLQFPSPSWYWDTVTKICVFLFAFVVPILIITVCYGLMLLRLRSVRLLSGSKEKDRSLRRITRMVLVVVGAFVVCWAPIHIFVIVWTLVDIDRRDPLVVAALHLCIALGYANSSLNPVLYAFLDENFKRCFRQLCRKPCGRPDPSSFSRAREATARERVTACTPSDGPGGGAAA
T1 sequence (P41145 whole entry): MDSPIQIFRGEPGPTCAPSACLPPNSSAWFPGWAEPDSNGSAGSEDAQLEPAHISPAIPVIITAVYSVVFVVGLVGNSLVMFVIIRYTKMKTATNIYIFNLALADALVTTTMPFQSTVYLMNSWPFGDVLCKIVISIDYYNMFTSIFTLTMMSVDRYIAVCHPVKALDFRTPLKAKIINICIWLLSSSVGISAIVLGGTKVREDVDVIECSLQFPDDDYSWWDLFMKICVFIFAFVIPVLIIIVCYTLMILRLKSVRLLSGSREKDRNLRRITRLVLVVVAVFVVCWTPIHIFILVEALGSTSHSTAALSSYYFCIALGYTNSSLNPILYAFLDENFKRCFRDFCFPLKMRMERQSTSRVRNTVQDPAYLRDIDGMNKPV
Delta-type opioid receptor (Rattus norvegicus, UniProt P33533), sequence (P33533 whole entry): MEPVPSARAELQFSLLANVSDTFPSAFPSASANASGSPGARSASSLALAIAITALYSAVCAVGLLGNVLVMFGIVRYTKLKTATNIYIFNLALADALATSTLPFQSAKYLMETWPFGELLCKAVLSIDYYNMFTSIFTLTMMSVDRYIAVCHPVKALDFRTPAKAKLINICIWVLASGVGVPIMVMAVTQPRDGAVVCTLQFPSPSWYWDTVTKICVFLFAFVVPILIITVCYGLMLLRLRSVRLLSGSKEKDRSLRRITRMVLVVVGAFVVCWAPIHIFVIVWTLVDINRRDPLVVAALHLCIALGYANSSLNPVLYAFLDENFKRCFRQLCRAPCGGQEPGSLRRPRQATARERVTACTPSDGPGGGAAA

Structure (SMILES): COc1ccc2c(c1)[C@]13CCN(C)C[C@@]1(C2)Cc1c([nH]c2ccccc12)C3
- Ki [1]: 5120 nM
- Ki [2]: 1820 nM
- Ki [3]: 765 nM

Structure (SMILES): Oc1ccc2c3c1O[C@H]1c4[nH]c5ccccc5c4C[C@@]4(O)[C@@H](C2)N(CC2CC2)CC[C@]314 [NALTRINDOLE]
- Ki [4]: 0.2 nM

Structure (SMILES): COc1ccc2c(c1O)[C@]13CCN(C)[C@H](C2)[C@]1(O)Cc1c([nH]c2ccccc12)C3
- Ki [1]: 3160 nM
- Ki [2]: 1850 nM
- Ki [3]: 21.8 nM

Structure (SMILES): Oc1ccc2c(c1)[C@]13CCN(CC4CC4)C[C@@]1(C2)Cc1c([nH]c2ccccc12)C3
- Ki [1]: 704 nM
- EC50 [5]: 33 nM
- Emax [5]: 88.6%
- EC50 [6]: 67.1 nM
- Emax [6]: 79.9%
- Ki [2]: 523 nM
- EC50 [7]: 10 nM
- Emax [7]: 91.4%
- Ki [3]: 2550 nM

Structure (SMILES): Cn1c2c(c3ccccc31)C[C@@]13Cc4ccc(O)cc4[C@@]1(CCN(CC1CC1)C3)C2
- Ki [1]: 1520 nM
- Ki [2]: 469 nM
- Ki [3]: 1790 nM

Structure (SMILES): CN1CC[C@]23Cc4c(c5ccccc5n4C)C[C@]2(Cc2ccc(O)cc23)C1
- Ki [1]: 1120 nM
- EC50 [5]: 174 nM
- Emax [5]: 95.7%
- EC50 [6]: 62.1 nM
- Emax [6]: 76.2%
- Ki [2]: 40.2 nM
- EC50 [7]: 65 nM
- Emax [7]: 77.3%
- Ki [3]: 268 nM

Structure (SMILES): COc1ccc2c(c1)[C@]13CCN(CC4CC4)C[C@@]1(C2)Cc1c([nH]c2ccccc12)C3
- Ki [1]: 2550 nM
- Ki [2]: 1420 nM
- Ki [3]: 6650 nM

Structure (SMILES): COc1ccc2c(c1)[C@]13CCN(C)C[C@@]1(C2)Cc1c(n(C)c2ccccc12)C3
- Ki [1]: 3810 nM
- Ki [2]: 713 nM
- Ki [3]: > 10000 nM

Structure (SMILES): CN1CC[C@]23Cc4[nH]c5ccccc5c4C[C@]2(Cc2ccc(O)cc23)C1
- Ki [1]: 1190 nM
- Ki [2]: 104 nM
- Ki [3]: 1120 nM

Structure (SMILES): COc1c(O)ccc2c1[C@]13CCN(C)[C@H](C2)[C@]1(O)Cc1c([nH]c2ccccc12)C3
- Ki [2]: 474 nM
- Ki [3]: 4.5 nM

From ChEMBL document CHEMBL1153456, “Synthesis and opioid receptor activity of indolopropellanes” (Bioorg Med Chem Lett, 2009)
